We go through two compounds from ChEMBL document CHEMBL1177870, “Multiple toxin production in the cyanobacterium microcystis: isolation of the toxic protease inhibitor cyanopeptolin 1020” (J Nat Prod, 2010).

As usually defined, the IC50 is the concentration that inhibits the measured activity by half. High values mean a need for much substance, low ones inhibition by little substance. Broadly, the LC50 is the concentration lethal to half of the exposed cells or organisms. A higher LC50 goes with lower toxicity.

Activity calls are given as the source filed them. No cut-off for these calls is given here. Where only a bound is given, the exact number is not on record here.

Series [1] in a line: Inhibition of bovine trypsin. Set-up: species or system Bos taurus. An outline of the steps: (§1)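 Fluorogenic kinetic assay. Protease and inhibitor preincubated at RT for 30 min before substrate was added. Read at ex 355/em 480 nm every 30 s for 1 h. Initial rates were taken by linear regression, and fractional activity was the inhibited rate over the uninhibited blank rate.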

A short description of series [2]: Inhibition of trypsin. Put shortly:
as §1

The target in the next series is Coagulation factor XI (Homo sapiens, UniProt P03951). Put plainly: Inhibition of factor 11a. Put shortly: as §1
Sequence of Coagulation factor XI (P03951 19-387 limits assumed): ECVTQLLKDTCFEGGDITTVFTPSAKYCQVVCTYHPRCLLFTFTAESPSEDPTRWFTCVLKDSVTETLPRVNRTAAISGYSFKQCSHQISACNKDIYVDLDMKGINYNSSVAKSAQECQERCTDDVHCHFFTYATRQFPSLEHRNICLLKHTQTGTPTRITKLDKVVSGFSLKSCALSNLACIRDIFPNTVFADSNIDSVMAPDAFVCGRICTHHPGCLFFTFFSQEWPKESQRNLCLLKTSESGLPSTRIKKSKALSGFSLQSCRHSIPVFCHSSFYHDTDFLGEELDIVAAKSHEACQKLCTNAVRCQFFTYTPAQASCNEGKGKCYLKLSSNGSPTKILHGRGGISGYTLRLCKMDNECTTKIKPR
Sequence of Coagulation factor XI (P03951 388-625 limits assumed): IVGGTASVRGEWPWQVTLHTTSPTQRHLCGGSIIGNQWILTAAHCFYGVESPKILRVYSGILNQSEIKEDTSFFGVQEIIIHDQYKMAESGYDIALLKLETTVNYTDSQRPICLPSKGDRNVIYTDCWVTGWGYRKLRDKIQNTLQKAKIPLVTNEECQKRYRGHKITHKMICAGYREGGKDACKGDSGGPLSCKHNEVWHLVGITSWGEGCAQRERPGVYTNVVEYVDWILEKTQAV
Series [3] is described as follows: Inhibition of human kallikrein. An outline of the steps: as §1
The target of another series is Plasminogen (Homo sapiens, UniProt P00747). Nature of the series: Inhibition of plasmin. An outline of the steps:
as §1

The nature of series [4]: Inhibition of chymotrypsin. Put shortly: as §1
Series [5] deals with T1, Tissue-type plasminogen activator (Homo sapiens, UniProt P00750). Put plainly: Inhibition of human tissue plasminogen activator. Put shortly:
as §1
Target sequence in this assay (P00750 whole entry): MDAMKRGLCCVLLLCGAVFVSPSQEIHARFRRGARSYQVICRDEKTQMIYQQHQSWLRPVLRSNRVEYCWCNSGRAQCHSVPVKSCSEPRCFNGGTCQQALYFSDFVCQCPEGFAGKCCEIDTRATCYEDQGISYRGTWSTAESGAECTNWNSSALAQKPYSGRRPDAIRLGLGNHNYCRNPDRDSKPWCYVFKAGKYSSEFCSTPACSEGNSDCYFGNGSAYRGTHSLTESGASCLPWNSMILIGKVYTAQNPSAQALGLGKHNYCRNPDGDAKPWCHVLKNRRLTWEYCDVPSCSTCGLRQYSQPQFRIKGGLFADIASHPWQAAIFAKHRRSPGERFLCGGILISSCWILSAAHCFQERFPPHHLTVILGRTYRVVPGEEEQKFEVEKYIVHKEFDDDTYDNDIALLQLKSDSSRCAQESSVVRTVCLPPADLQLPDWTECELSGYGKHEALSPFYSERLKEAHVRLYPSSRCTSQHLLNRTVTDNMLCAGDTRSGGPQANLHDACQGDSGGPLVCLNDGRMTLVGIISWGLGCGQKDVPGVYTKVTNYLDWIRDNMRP

Series [6] has as its target T2, Prothrombin (Homo sapiens, UniProt P00734). Put plainly: Inhibition of thrombin. Put shortly: as §1
Series [7] has as its target T3, Urokinase-type plasminogen activator (Homo sapiens, UniProt P00749). Put plainly: Inhibition of human LMW urokinase. An outline of the steps: as §1
Series [8] is described as follows: Toxicity in Thamnocephalus platyurus after 24 hrs by acute toxicity assay. As to conditions: in vivo. The class given is organism-based. Put shortly:
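Thamnocephalus platyurus instar II–III larvae hatched from cysts were exposed in multiwell plates for 24 h to six concentrations from 0.1 to 100 µM of highly purified compound, with 20–30 animals per concentration. LC50 was obtained by nonlinear regression.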

Series [9] has as its target T1, Tissue-type plasminogen activator. Nature of the series: Inhibition of human tissue plasminogen activator at < 2.5 uM. An outline of the steps:
as §1
Target sequence in this assay (P00750 36-562 limits assumed): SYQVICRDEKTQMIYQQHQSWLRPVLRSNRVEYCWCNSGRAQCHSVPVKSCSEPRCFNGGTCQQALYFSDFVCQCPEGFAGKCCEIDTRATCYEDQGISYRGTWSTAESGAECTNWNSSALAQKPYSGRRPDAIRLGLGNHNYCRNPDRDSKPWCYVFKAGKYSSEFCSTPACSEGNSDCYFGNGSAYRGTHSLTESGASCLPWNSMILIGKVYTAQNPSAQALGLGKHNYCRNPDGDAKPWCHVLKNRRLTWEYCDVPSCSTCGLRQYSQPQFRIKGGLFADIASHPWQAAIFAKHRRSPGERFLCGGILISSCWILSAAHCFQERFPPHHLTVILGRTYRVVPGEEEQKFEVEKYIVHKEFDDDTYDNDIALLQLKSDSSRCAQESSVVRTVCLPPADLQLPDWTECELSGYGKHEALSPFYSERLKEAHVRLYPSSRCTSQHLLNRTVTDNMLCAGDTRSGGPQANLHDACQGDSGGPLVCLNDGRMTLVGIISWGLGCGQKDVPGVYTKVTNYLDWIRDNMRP

The target in series [10] is T2, Prothrombin. Nature of the series: Inhibition of thrombin at < 2.5 uM. Put shortly:
as §1

Series [11] deals with T3, Urokinase-type plasminogen activator. Nature of the series: Inhibition of human LMW urokinase at < 2.5 uM. Put shortly:
as §1

Sequence of Plasminogen (P00747 97-580 limits assumed): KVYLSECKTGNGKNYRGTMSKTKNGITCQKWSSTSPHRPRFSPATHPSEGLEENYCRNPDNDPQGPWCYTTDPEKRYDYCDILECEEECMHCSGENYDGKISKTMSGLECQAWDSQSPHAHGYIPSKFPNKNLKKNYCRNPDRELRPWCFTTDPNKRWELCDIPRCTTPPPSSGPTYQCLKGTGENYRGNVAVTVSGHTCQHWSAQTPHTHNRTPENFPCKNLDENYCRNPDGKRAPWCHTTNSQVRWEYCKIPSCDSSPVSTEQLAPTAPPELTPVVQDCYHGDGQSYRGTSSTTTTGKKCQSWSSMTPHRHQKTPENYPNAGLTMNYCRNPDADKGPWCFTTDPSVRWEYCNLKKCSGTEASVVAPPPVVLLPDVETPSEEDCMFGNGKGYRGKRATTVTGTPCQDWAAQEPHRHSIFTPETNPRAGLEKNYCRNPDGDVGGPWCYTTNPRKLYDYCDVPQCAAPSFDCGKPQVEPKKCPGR
Sequence of Plasminogen (P00747 581-810 limits assumed): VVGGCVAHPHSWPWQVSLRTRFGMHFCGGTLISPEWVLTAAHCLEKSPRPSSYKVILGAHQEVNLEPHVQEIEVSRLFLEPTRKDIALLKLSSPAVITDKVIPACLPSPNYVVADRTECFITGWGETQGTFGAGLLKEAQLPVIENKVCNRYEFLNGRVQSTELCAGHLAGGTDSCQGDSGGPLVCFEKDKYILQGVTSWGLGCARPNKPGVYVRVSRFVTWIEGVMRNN

In series [1], `CC(C)C[C@@H](NC(=O)[C@H](O)COS(=O)(=O)O)C(=O)N[C@@H]1C(=O)N[C@@H](CCCNC(=N)N)C(=O)N[C@H]2CC[C@@H](O)N(C2=O)[C@@H](CC(C)C)C(=O)N(C)[C@@H](Cc2ccc(O)cc2)C(=O)N[C@@H](C(C)C)C(=O)O[C@@H]1C` showed an IC50 of 10 nM.

Consider `CCCCCC(=O)N[C@@H](CCC(=O)O)C(=O)N[C@@H]1C(=O)N[C@@H](CCCNC(=N)N)C(=O)N[C@H]2CC[C@@H](O)N(C2=O)[C@@H](Cc2ccccc2)C(=O)N(C)[C@@H](Cc2ccc(O)cc2)C(=O)N[C@@H](C(C)C)C(=O)O[C@@H]1C` [CYANOPEPTOLIN 1020], for which the IC50 in [2] is 0.67 nM; against Coagulation factor XI, 3.9 nM; in series [3] it was 4.5 nM; on Plasminogen, 490 nM; in series [4], 1800 nM; in series [5] it was > 2500 nM. Also, the results for the IC50 (against Prothrombin [6]; in series [7]) were > 2500 nM and > 605 µM, respectively. Moreover, the LC50 at 24 h in series [8] stood at 8.8 µM. Moreover, the inhibition result (in [9]; on Prothrombin [10]; in [11]) was “inactive” each time.
